As a reminder, the IC50 is the midpoint of a concentration-inhibition curve. A lower IC50 goes with greater potency in that assay.

In one assay the test system is SK-OV-3. Briefly: Cytotoxicity against human SKOV3 cells after 72 hrs by sulforhodamine B assay. It counts as functional, cell-based. Conditions: SK-OV-3, 72 h. The procedure, abridged:
(§1)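 Cells in 96-well plates were exposed in triplicate to a concentration gradient of each agent at 37 °C for 72 h, and growth was then measured by sulforhodamine B staining. IC50 is the concentration giving 50% growth inhibition relative to untreated control cells, calculated by the logit method.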
On the technique in general: In SRB staining, fixed cells bind dye roughly in proportion to their protein.

For another assay, the system named is PC-3. In words: Cytotoxicity against human PC3 cells after 72 hrs by sulforhodamine B assay. In kind it is functional, cell-based. Conditions: PC-3, 72 h. The procedure, abridged: as §1

On to `CC(C)[C@]12O[C@H]1[C@@H]1O[C@]13[C@]1(O[C@H]1C[C@H]1C4=C(CC[C@@]13C)C(=O)OC4)[C@]21CN(c2ccc3c(cnn3CCN3CCOCC3)c2)CO1`, for which the IC50 with SK-OV-3 was 152 nM; in the assay on PC-3, 253 nM.

Regarding `CC(C)[C@]12O[C@H]1[C@@H]1O[C@]13[C@]1(O[C@H]1C[C@H]1C4=C(CC[C@@]13C)C(=O)OC4)[C@]2(O)Cn1cc(C2CC2)nn1`, the IC50 in the assay with SK-OV-3 and in the assay on PC-3 was above 10000 nM each time.

For `COC(=O)c1cn(C[C@@]2(O)[C@]34O[C@H]3C[C@H]3C5=C(CC[C@]3(C)[C@@]43O[C@H]3[C@@H]3O[C@@]32C(C)C)C(=O)OC5)nn1`, the IC50 in the assay on SK-OV-3 and in the assay on PC-3 was above 10000 nM throughout.

With `CC(C)[C@]12O[C@H]1[C@@H]1O[C@]13[C@]1(O[C@H]1C[C@H]1C4=C(CC[C@@]13C)C(=O)OC4)[C@]2(O)Cn1cc(-c2ccccc2)nn1`, the 50% inhibitory concentration (IC50) in the assay with SK-OV-3 and with PC-3 was above 10000 nM each time.

`CC(C)[C@]12O[C@H]1[C@@H]1O[C@]13[C@]1(O[C@H]1C[C@H]1C4=C(CC[C@@]13C)C(=O)OC4)[C@]2(O)CNc1cccnc1`: the IC50 in the assay on SK-OV-3 worked out at 745 nM; with PC-3 it was 2810 nM.

On to `CC(C)[C@]12O[C@H]1[C@@H]1O[C@]13[C@]1(O[C@H]1C[C@H]1C4=C(CC[C@@]13C)C(=O)OC4)[C@]2(O)CNc1cccc2[nH]ccc12`, for which the results for the IC50 in the assay on SK-OV-3 and with PC-3 were 53.8 nM and 97.8 nM, respectively.

With `CC(C)[C@]12O[C@H]1[C@@H]1O[C@]13[C@]1(O[C@H]1C[C@H]1C4=C(CC[C@@]13C)C(=O)OC4)[C@]2(O)CNc1ccc2[nH]ncc2c1`, the concentration for half-maximal inhibition (IC50) with SK-OV-3 turned out to be 17.4 nM; in the assay on PC-3 it was 25.3 nM.

Regarding `CC(C)[C@]12O[C@H]1[C@@H]1O[C@]13[C@]1(O[C@H]1C[C@H]1C4=C(CC[C@@]13C)C(=O)OC4)[C@]2(O)CNc1ccc2cn[nH]c2c1`, the IC50 in the assay on SK-OV-3 stood at 49 nM; in the assay on PC-3 it was 188 nM.

For `CC(C)[C@]12O[C@H]1[C@@H]1O[C@]13[C@]1(O[C@H]1C[C@H]1C4=C(CC[C@@]13C)C(=O)OC4)[C@]2(O)CNc1ccc2c(cnn2C)c1`, the IC50 stood at 15 nM in the assay with SK-OV-3 and 132 nM with PC-3.

In the case of `CC(C)[C@]12O[C@H]1[C@@H]1O[C@]13[C@]1(O[C@H]1C[C@H]1C4=C(CC[C@@]13C)C(=O)OC4)[C@]2(O)CNc1ccc2nn(C)cc2c1`, the IC50 came out at 22.3 nM with SK-OV-3 and 97 nM in the assay with PC-3.

Turning to `COC(=O)n1ncc2cc(NC[C@@]3(O)[C@]45O[C@H]4C[C@H]4C6=C(CC[C@]4(C)[C@@]54O[C@H]4[C@@H]4O[C@@]43C(C)C)C(=O)OC6)ccc21`, the IC50 in the assay on SK-OV-3 amounted to 102 nM; with PC-3 it was 188 nM.

As to `COC(=O)c1n[nH]c2ccc(NC[C@@]3(O)[C@]45O[C@H]4C[C@H]4C6=C(CC[C@]4(C)[C@@]54O[C@H]4[C@@H]4O[C@@]43C(C)C)C(=O)OC6)cc12`, the IC50 was determined as 35.8 nM in the assay on SK-OV-3 and 264 nM in the assay on PC-3.

With `CC(C)[C@]12O[C@H]1[C@@H]1O[C@]13[C@]1(O[C@H]1C[C@H]1C4=C(CC[C@@]13C)C(=O)OC4)[C@]2(O)CNc1ccc2c(cnn2CCN2CCOCC2)c1`, the IC50 came out at 36.4 nM in the assay with SK-OV-3 and 36.6 nM in the assay with PC-3.

In the case of `CC(C)[C@]12O[C@H]1[C@@H]1O[C@]13[C@]1(O[C@H]1C[C@H]1C4=C(CC[C@@]13C)C(=O)OC4)[C@]2(O)CNc1ccc2nn(CCN3CCOCC3)cc2c1`, the half-maximal inhibitory concentration (IC50) came out at 77 nM with SK-OV-3 and 40.8 nM with PC-3.

As to `CC(C)[C@]12O[C@H]1[C@@H]1O[C@]13[C@]1(O[C@H]1C[C@H]1C4=C(CC[C@@]13C)C(=O)OC4)[C@]2(O)CNc1ccc2nn(CCN3CCCCC3)cc2c1`, the IC50 with SK-OV-3 turned out to be 99 nM; in the assay with PC-3, 66.1 nM.

Regarding `CC(C)[C@]12O[C@H]1[C@@H]1O[C@]13[C@]1(O[C@H]1C[C@H]1C4=C(CC[C@@]13C)C(=O)OC4)[C@]2(O)CNc1ccc2c(c1)CC(=O)N2`, the IC50 with SK-OV-3 was found to be 38.4 nM; in the assay with PC-3, 54.1 nM.

Regarding `CC(C)[C@]12O[C@H]1[C@@H]1O[C@]13[C@]1(O[C@H]1C[C@H]1C4=C(CC[C@@]13C)C(=O)OC4)[C@]2(O)CNc1ccc2c(c1)C(C)(C)C(=O)N2C`, the concentration for half-maximal inhibition (IC50) stood at 11.7 nM in the assay on SK-OV-3 and 84.9 nM in the assay on PC-3.

In the case of `CC(C)[C@]12O[C@H]1[C@@H]1O[C@]13[C@]1(O[C@H]1C[C@H]1C4=C(CC[C@@]13C)C(=O)OC4)[C@]2(O)CNc1ccc2ncccc2c1`, the half-inhibitory concentration (IC50) with SK-OV-3 was 85 nM; with PC-3 it was 452 nM.

With `CC(C)[C@]12O[C@H]1[C@@H]1O[C@]13[C@]1(O[C@H]1C[C@H]1C4=C(CC[C@@]13C)C(=O)OC4)[C@]2(O)CNc1ccc2nccnc2c1`, the IC50 worked out at 369 nM in the assay with SK-OV-3 and 157 nM with PC-3.

Turning to `CC(C)[C@]12O[C@H]1[C@@H]1O[C@]13[C@]1(O[C@H]1C[C@H]1C4=C(CC[C@@]13C)C(=O)OC4)[C@]2(O)CNc1ccc2ncncc2c1`, the IC50 in the assay on SK-OV-3 turned out to be 274 nM; with PC-3, 781 nM.

Turning to `CC(C)[C@]12O[C@H]1[C@@H]1O[C@]13[C@]1(O[C@H]1C[C@H]1C4=C(CC[C@@]13C)C(=O)OC4)[C@]2(O)CNc1ccc2oc(=O)ccc2c1`, the IC50 was found to be 87.2 nM with SK-OV-3 and 353 nM with PC-3.

As for `CC(C)[C@]12O[C@H]1[C@@H]1O[C@]13[C@]1(O[C@H]1C[C@H]1C4=C(CC[C@@]13C)C(=O)OC4)[C@]2(O)CNc1ccc2occc(=O)c2c1`, the values for the IC50 in the assay with SK-OV-3 and in the assay with PC-3 were 368 nM and 341 nM, respectively.

For `CC(C)[C@]12O[C@H]1[C@@H]1O[C@]13[C@]1(O[C@H]1C[C@H]1C4=C(CC[C@@]13C)C(=O)OC4)[C@]2(O)CNc1ccc2c(c1)C(=O)CCO2`, the IC50 in the assay with SK-OV-3 was found to be 32.1 nM; in the assay on PC-3 it was 172 nM.

Take `CC(C)[C@]12O[C@H]1[C@@H]1O[C@]13[C@]1(O[C@H]1C[C@H]1C4=C(CC[C@@]13C)C(=O)OC4)[C@]2(O)CNc1ccc2c(c1)CC(=O)O2`: the 50% inhibitory concentration (IC50) was 12.5 nM in the assay with SK-OV-3 and 67.9 nM in the assay on PC-3.

Consider `CC(C)[C@]12O[C@H]1[C@@H]1O[C@]13[C@]1(O[C@H]1C[C@H]1C4=C(CC[C@@]13C)C(=O)OC4)[C@]21CN(c2ccc3c(cnn3C)c2)CO1`, for which the concentration for half-maximal inhibition (IC50) in the assay on SK-OV-3 amounted to 79.7 nM; in the assay on PC-3 it was 365 nM.

As to `CC(C)[C@]12O[C@H]1[C@@H]1O[C@]13[C@]1(O[C@H]1C[C@H]1C4=C(CC[C@@]13C)C(=O)OC4)[C@H]2O` [EPITRIPTOIIDE], the IC50 with PC-3 is 1320 nM.

Source of the values: ChEMBL document CHEMBL3112518, “Design, synthesis and anticancer activity evaluation of novel C14 heterocycle substituted epi-triptolide” (Eur J Med Chem, 2014).
